Measurements as given in ChEMBL document CHEMBL1158122, “Anti-inflammatory, anti-tumor-promoting, and cytotoxic activities of constituents of marigold (Calendula officinalis) flowers” (J Nat Prod, 2006).

Assays:
[1] = test system: OVCAR-5; assay: Cytotoxicity against human OVCAR5 cells after 48 hrs by SRB assay; format: functional; conditions: OVCAR-5, 48 h
[2] = test system: UACC-257; assay: Cytotoxicity against human UACC-257 cells after 48 hrs by SRB assay; format: functional; conditions: UACC-257, 48 h
Procedure, shortened: (§1)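 Tested in the NCI panel of 60 human tumour cell lines covering lung, colon, melanoma, renal, ovarian, breast and leukaemia. At least five concentrations were run in 10-fold dilutions starting from 10^-4 M. Exposure was continuous for 48 h. Growth or viability was estimated by sulforhodamine B protein staining, and GI50 values were reported.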

[3] = test system: HOP-92; assay: Cytotoxicity against human HOP-92 cells after 48 hrs by SRB assay; format: functional; conditions: HOP-92, 48 h
[4] = test system: ACHN; assay: Cytotoxicity against human ACHN cells after 48 hrs by SRB assay; format: functional
[5] = test system: KM12; assay: Cytotoxicity against human KM12 cells after 48 hrs by SRB assay; format: functional; conditions: KM12, 48 h
[6] = test system: MDA-MB-231; assay: Cytotoxicity against human MDA-MB-231 cells after 48 hrs by SRB assay; format: functional; conditions: MDA-MB-231, 48 h
[7] = test system: SK-MEL-2; assay: Cytotoxicity against human SK-MEL-2 cells after 48 hrs by SRB assay; format: functional; conditions: SK-MEL-2, 48 h
[8] = test system: PC-3; assay: Cytotoxicity against human PC-3 cells after 48 hrs by SRB assay; format: functional; conditions: PC-3, 48 h
[9] = test system: HOP-62; assay: Cytotoxicity against human HOP-62 cells after 48 hrs by SRB assay; format: functional; conditions: HOP-62, 48 h
[10] = Cytotoxicity against human Hs 578T cells after 48 hrs by SRB assay; format: functional
[11] = test system: MCF7; assay: Cytotoxicity against human MCF7 cells after 48 hrs by SRB assay; format: functional; conditions: MCF7, 48 h
[12] = Cytotoxicity against human Raji cells assessed as cell viability at 1000 molar ratio; format: cell-based; conditions: read-out: Activity
Procedure, shortened: (§2)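 Raji cells were treated with 32 pmol TPA to induce EBV early antigen activation. The test agent was added at 10, 100, 500 or 1000 mol ratio relative to TPA, and Raji cell viability was measured alongside EA activation.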

[13] = test system: NCI-H23; assay: Cytotoxicity against human NCI-H23 cells after 48 hrs by SRB assay; format: functional; conditions: NCI-H23, 48 h
[14] = test system: SF-295; assay: Cytotoxicity against human SF-295 cells after 48 hrs by SRB assay; format: functional; conditions: SF-295, 48 h
[15] = Inhibition of TPA-induced EBV-early antigen activation in human Raji cells relative to TPA; format: cell-based, human gammaherpesvirus 4
[16] = test system: CAKI-1; assay: Cytotoxicity against human Caki-1 cells after 48 hrs by SRB assay; format: functional; conditions: CAKI-1, 48 h
[17] = test system: OVCAR-8; assay: Cytotoxicity against human OVCAR8 cells after 48 hrs by SRB assay; format: functional; conditions: OVCAR-8, 48 h
[18] = test system: SNB-19; assay: Cytotoxicity against human SNB-19 cells after 48 hrs by SRB assay; format: functional; conditions: SNB-19, 48 h
[19] = test system: IGROV-1; assay: Cytotoxicity against human IGROV1 cells after 48 hrs by SRB assay; format: functional; conditions: IGROV-1, 48 h
[20] = test system: Raji; assay: Inhibition of TPA-induced EBV-early antigen activation in human Raji cells at 1000 molar ratio relative to TPA; format: cell-based; design: scale not given: the % may be the effect or the level left; conditions: human gammaherpesvirus 4
[21] = Cytotoxicity against human HCT 116 cells after 48 hrs by SRB assay; format: functional; conditions: HCT-116, 48 h
[22] = test system: HCC 2998; assay: Cytotoxicity against human HCC2998 cells after 48 hrs by SRB assay; format: functional; conditions: HCC 2998, 48 h
[23] = test system: NCI/ADR-RES; assay: Cytotoxicity against human NCI/ADR-RES cells after 48 hrs by SRB assay; format: functional
[24] = test system: CCRF-CEM; assay: Cytotoxicity against human CCRF-CEM cells after 48 hrs by SRB assay; format: functional
[25] = Cytotoxicity against human Raji cells assessed as cell viability at 500 molar ratio; format: cell-based; conditions: read-out: Activity; procedure, shortened: as §2
[26] = test system: RXF 393; assay: Cytotoxicity against human […] cells after 48 hrs by SRB assay; format: functional; conditions: RXF 393, 48 h
[27] = test system: OVCAR-3; assay: Cytotoxicity against human OVCAR-3 cells after 48 hrs by SRB assay; format: functional; conditions: OVCAR-3, 48 h
[28] = test system: MDA-MB-435; assay: Cytotoxicity against human MDA-MB-435 cells after 48 hrs by SRB assay; format: functional; conditions: MDA-MB-435, 48 h
[29] = test system: A549; assay: Cytotoxicity against human A549 cells after 48 hrs by SRB assay; format: functional; conditions: A549, 48 h
[30] = test system: Raji; assay: Inhibition of TPA-induced EBV-early antigen activation in human Raji cells at 100 molar ratio relative to TPA; format: cell-based; design: scale not given: the % may be the effect or the level left; conditions: human gammaherpesvirus 4
[31] = test system: EKVX; assay: Cytotoxicity against human EKVX cells after 48 hrs by SRB assay; format: functional
[32] = test system: Mus musculus; assay: Antiinflammatory activity against TPA-induced ear edema in mouse; format: functional
Procedure, shortened: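 Specific-pathogen-free female ICR mice were housed five per cage at 24 ± 2 °C. Inflammation was induced on the ear with TPA at 1 µg/ear, and the test agent was applied per ear. Ear edema inhibition was expressed as ID50 in mg per ear.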

[33] = test system: U-251; assay: Cytotoxicity against human U251 cells after 48 hrs by SRB assay; format: functional; conditions: U-251, 48 h; procedure, shortened: as §1
[34] = test system: UO-31; assay: Cytotoxicity against human UO-31 cells after 48 hrs by SRB assay; format: functional; conditions: UO-31, 48 h; procedure, shortened: as §1
[35] = test system: NCI-H460; assay: Cytotoxicity against human NCI-H460 cells after 48 hrs by SRB assay; format: functional; conditions: NCI-H460, 48 h
[36] = Cytotoxicity against human Raji cells assessed as cell viability at 10 molar ratio; format: cell-based; conditions: read-out: Activity; procedure, shortened: as §2
[37] = test system: K562; assay: Cytotoxicity against human K-562 cells after 48 hrs by SRB assay; format: functional; conditions: K562, 48 h
[38] = test system: T47D; assay: Cytotoxicity against human T47D cells after 48 hrs by SRB assay; format: functional; procedure, shortened: as §1
[39] = test system: SN12C; assay: Cytotoxicity against human SN12C cells after 48 hrs by SRB assay; format: functional
[40] = test system: COLO 205; assay: Cytotoxicity against human COLO205 cells after 48 hrs by SRB assay; format: functional; conditions: COLO 205, 48 h
[41] = test system: Raji; assay: Inhibition of TPA-induced EBV-early antigen activation in human Raji cells at 500 molar ratio relative to TPA; format: cell-based; design: scale not given: the % may be the effect or the level left; conditions: human gammaherpesvirus 4
[42] = test system: HT-29; assay: Cytotoxicity against human HT-29 cells after 48 hrs by SRB assay; format: functional; conditions: HT-29, 48 h
[43] = Cytotoxicity against human Raji cells assessed as cell viability at 100 molar ratio; format: cell-based; conditions: read-out: Activity; procedure, shortened: as §2
[44] = test system: HCT-15; assay: Cytotoxicity against human HCT-15 cells after 48 hrs by SRB assay; format: functional; conditions: HCT-15, 48 h
[45] = test system: NCI-H322M; assay: Cytotoxicity against human NCI-H322M cells after 48 hrs by SRB assay; format: functional
[46] = test system: RPMI-8226; assay: Cytotoxicity against human RPMI8226 cells after 48 hrs by SRB assay; format: functional; conditions: RPMI-8226, 48 h
[47] = test system: BT-549; assay: Cytotoxicity against human BT-549 cells after 48 hrs by SRB assay; format: functional; conditions: BT-549, 48 h
[48] = test system: MOLT-4; assay: Cytotoxicity against human MOLT-4 cells after 48 hrs by SRB assay; format: functional; conditions: MOLT-4, 48 h
[49] = test system: 786-0; assay: Cytotoxicity against human 786-0 cells after 48 hrs by SRB assay; format: functional; conditions: 786-0, 48 h
[50] = test system: SK-MEL-5; assay: Cytotoxicity against human SK-MEL-5 cells after 48 hrs by SRB assay; format: functional; conditions: SK-MEL-5, 48 h
[51] = test system: TK-10; assay: Cytotoxicity against human TK-10 cells after 48 hrs by SRB assay; format: functional; conditions: TK-10, 48 h; procedure, shortened: as §1
[52] = test system: SW-620; assay: Cytotoxicity against human SW620 cells after 48 hrs by SRB assay; format: functional; conditions: SW-620, 48 h
[53] = test system: Malme-3M; assay: Cytotoxicity against human MALME-3M cells after 48 hrs by SRB assay; format: functional
[54] = test system: NCI-H226; assay: Cytotoxicity against human NCI-H226 cells after 48 hrs by SRB assay; format: functional; conditions: NCI-H226, 48 h
[55] = Cytotoxicity against human SK MEL28 cells after 48 hrs by SRB assay; format: functional; conditions: SK-MEL-28, 48 h
[56] = test system: SF-268; assay: Cytotoxicity against human SF-268 cells after 48 hrs by SRB assay; format: functional; conditions: SF-268, 48 h
[57] = test system: UACC-62; assay: Cytotoxicity against human UACC-62 cells after 48 hrs by SRB assay; format: functional; conditions: UACC-62, 48 h; procedure, shortened: as §1
[58] = test system: LOX IMVI; assay: Cytotoxicity against human LOX IMVI cells after 48 hrs by SRB assay; format: functional
[59] = test system: HL-60; assay: Cytotoxicity against human HL-60 cells after 48 hrs by SRB assay; format: functional; conditions: HL-60, 48 h
[60] = test system: Raji; assay: Inhibition of TPA-induced EBV-early antigen activation in human Raji cells at 10 molar ratio relative to TPA; format: cell-based; design: scale not given: the % may be the effect or the level left; conditions: human gammaherpesvirus 4

SMILES: CCCCOC(=O)[C@H]1O[C@@H](O[C@H]2CC[C@]3(C)[C@H]4CC=C5[C@@H]6CC(C)(C)CC[C@]6(C(=O)O[C@@H]6O[C@H](CO)[C@@H](O)[C@H](O)[C@H]6O)CC[C@@]5(C)[C@]4(C)CC[C@H]3C2(C)C)[C@H](O)[C@@H](O)[C@@H]1O
- GI50 [1]: 3070 nM
- GI50 [2]: 4180 nM
- GI50 [3]: 1040 nM
- GI50 [4]: 6290 nM
- GI50 [5]: 2080 nM
- GI50 [6]: 1150 nM
- GI50 [7]: 1850 nM
- GI50 [8]: 1260 nM
- GI50 [9]: 2220 nM
- GI50 [10]: 1620 nM
- GI50 [11]: 1600 nM
- viability at 1000 molar ratio [12]: 70%
- GI50 [13]: 1480 nM
- GI50 [14]: 2560 nM
- IC50 [15]: 479 molar ratio
- GI50 [16]: 17200 nM
- GI50 [17]: 4280 nM
- GI50 [18]: 1440 nM
- GI50 [19]: 1700 nM
- Activity [20]: 10.1%
- GI50 [21]: 1120 nM
- GI50 [22]: 890 nM
- GI50 [23]: > 50000 nM
- GI50 [24]: 23100 nM
- viability at 500 molar ratio [25]: > 80%
- GI50 [26]: 1650 nM
- GI50 [27]: 3270 nM
- GI50 [28]: 2520 nM
- GI50 [29]: 1830 nM
- Activity [30]: 70%
- GI50 [31]: 3390 nM
- ID50 [32]: 0.07 mg
- GI50 [33]: 1060 nM
- GI50 [34]: 12700 nM
- GI50 [35]: 2510 nM
- viability at 10 molar ratio [36]: > 80%
- GI50 [37]: 1580 nM
- GI50 [38]: 1750 nM
- GI50 [39]: 1390 nM
- GI50 [40]: 1360 nM
- Activity [41]: 48.1%
- GI50 [42]: 2070 nM
- viability at 100 molar ratio [43]: > 80%
- GI50 [44]: 6730 nM
- GI50 [45]: 4080 nM
- GI50 [46]: 780 nM
- GI50 [47]: 1700 nM
- GI50 [48]: 1000 nM
- GI50 [49]: 1560 nM
- GI50 [50]: 930 nM
- GI50 [51]: 1850 nM
- GI50 [52]: 1930 nM
- GI50 [53]: 1470 nM
- GI50 [54]: 1490 nM
- GI50 [55]: 2600 nM
- GI50 [56]: 2170 nM
- GI50 [57]: 890 nM
- GI50 [58]: 810 nM
- GI50 [59]: 1210 nM
- Activity [60]: 100%
